The values below come from ChEMBL document CHEMBL5131562, “1,3-Dioxane-Linked Novel Bacterial Topoisomerase Inhibitors: Expanding Structural Diversity and the Antibacterial Spectrum” (ACS Med Chem Lett, 2022).

Converted amounts (≈) assume the structure as drawn.

In data set [1] the test system is Neisseria gonorrhoeae. In words: Antimicrobial activity against Neisseria gonorrhoeae K strain harbouring type 2 topoisomerase GyrA S91F, D95N and ParC S87R, S88P mutant incubated for 20 to 24 hrs by CLSI protocol based broth microdilution method. Conditions: time 20-24 hrs. The class given is functional.
Data set [2] concerns Neisseria gonorrhoeae. In words: Antimicrobial activity against wild type Neisseria gonorrhoeae Y strain harbouring type 2 topoisomerase GyrA S91F, D95G and ParC S87R mutant incubated for 20 to 24 hrs by CLSI protocol based broth microdilution method. The class given is functional. Particulars: time 20-24 hrs.
The test system of data set [3] is Neisseria gonorrhoeae. The experiment in a line: Antimicrobial activity against wild type Neisseria gonorrhoeae V strain harbouring type 2 topoisomerase GyrA S91F, D95G and ParC S87R mutant incubated for 20 to 24 hrs by CLSI protocol based broth microdilution method. The class given is functional. Particulars: time 20-24 hrs.
Another data set addresses Topoisomerase IV (Staphylococcus aureus, UniProt P0C1S7+P0C1U9). In words: Inhibition of Staphylococcus aureus DNA topoisomerase 4 decatenation activity using kDNA as substrate incubated for 10 to 20 min by ethidium bromide/bromophenol blue staining based agarose gel electrophoresis analysis. The format is protein-complex assay.
The test system of data set [4] is Neisseria gonorrhoeae. The experiment in a line: Antimicrobial activity against wild type Neisseria gonorrhoeae P strain incubated for 20 to 24 hrs by CLSI protocol based broth microdilution method. The class given is functional. Particulars: time 20-24 hrs. For orientation: Broth dilution looks for growth in wells or tubes with falling amounts of substance.
Data set [5] has as its system Staphylococcus aureus. In words: Antibacterial activity against Staphylococcus aureus 3527 by CLSI method. The class given is functional.
Data set [6] is described as follows: Cytotoxicity activity against human K/VP.5 cells assessed as inhibition of cellular growth. The class given is toxicity, cell-based. Summed up: (§1)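 Human K562 leukemia cells were tested alongside K/VP.5, an etoposide-resistant clonal subline derived from them that has reduced levels of human topoisomerase IIα. Cell growth inhibition was expressed as an IC50.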

The subject of data set [7] is Staphylococcus aureus. In words: Antibacterial activity against cystic fibrosis isolate Staphylococcus aureus by CLSI method. The format is functional.
Data set [8] has as its system Neisseria gonorrhoeae. The experiment in a line: Antimicrobial activity against wild type Neisseria gonorrhoeae F strain incubated for 20 to 24 hrs by CLSI protocol based broth microdilution method. Particulars: time 20-24 hrs. The format is functional.
Data set [9] relates to Staphylococcus aureus. The experiment in a line: Antibacterial activity against Staphylococcus aureus harbouring GyrA D83N mutant by CLSI method. The format is functional.
A short description of data set [10]: Metabolic stability in mouse liver microsomes assessed as half life. The class given is ADME, Microsome. On the technique in general: Microsomes from liver hold many membrane-bound enzymes, among them those of drug oxidation.
The test system of data set [11] is Neisseria gonorrhoeae. In words: Antimicrobial activity against wild type Neisseria gonorrhoeae ATCC 49226 incubated for 20 to 24 hrs by CLSI protocol based broth microdilution method. Conditions: time 20-24 hrs. The format is functional.
In data set [12] the target is Voltage-gated inwardly rectifying potassium channel KCNH2 (Homo sapiens, UniProt Q12809). In words: Inhibition of hERG cardiac ion channel. The class given is toxicity. The essentials:
(§2)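 hERG channel inhibition was run by a contract lab. […] Determinations were made in duplicate or triplicate (n = 2 or 3).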
Background: Block of hERG is tested as a sign of cardiac risk.

The nature of data set [13]: Cytotoxicity activity against human K562 cells assessed as inhibition of cellular growth. The class given is toxicity, cell-based. Summed up: as §1
A further data set has as its target DNA gyrase (Staphylococcus aureus, UniProt P0A0K8+P20831). The experiment in a line: Inhibition of Staphylococcus aureus DNA gyrase supercoiling activity incubated for 25 min by ethidium bromide/bromophenol blue staining based agarose gel electrophoresis analysis. The format is protein-complex assay.
In data set [14] the test system is Neisseria gonorrhoeae. The experiment in a line: Antimicrobial activity against Neisseria gonorrhoeae G strain harbouring type 2 topoisomerase GyrA S91F and ParE G410V mutant incubated for 20 to 24 hrs by CLSI protocol based broth microdilution method. The format is functional. Particulars: time 20-24 hrs.
Data set [15] relates to Staphylococcus aureus. In words: Selectivity ratio of IC50 for inhibition of Staphylococcus aureus DNA topoisomerase 4 decatenation activity to IC50 for inhibition of Staphylococcus aureus DNA gyrase supercoiling activity.
For data set [16], the system named is Staphylococcus aureus. In words: Antibacterial activity against methicillin-resistant Staphylococcus aureus USA300 by CLSI method. The format is functional.
Data set [17] deals with Neisseria gonorrhoeae. In words: Antimicrobial activity against wild type Neisseria gonorrhoeae O strain incubated for 20 to 24 hrs by CLSI protocol based broth microdilution method. Particulars: time 20-24 hrs. The class given is functional.
Data set [18] relates to Staphylococcus aureus. The experiment in a line: Antibacterial activity against Staphylococcus aureus ATCC 29213 by CLSI method. The class given is functional.
A further data set deals with hERG (KCNH2) (Homo sapiens, UniProt Q12809). The experiment in a line: Inhibition of hERG cardiac ion channel at 200 uM relative to control. The format is toxicity. The essentials:
as §2

In general, MIC refers to the least concentration at which growth counts as inhibited. Lower therefore signals a more susceptible organism. The IC50 is the concentration needed to halve the response being measured. For orientation: half-life means the time in which the quantity being followed falls by half. Consider `O=c1ccc2ccc(F)c3c2n1CC3C[C@H]1OC[C@H](NCc2ccc3c(c2)OCCO3)CO1` (some centres not stated), for which the MIC is 0.12 µg/mL (≈ 0.265 µM) against Neisseria gonorrhoeae [1]; ≤ 0.03 µg/mL against Neisseria gonorrhoeae [2]; ≤ 0.03 µg/mL against Neisseria gonorrhoeae [3]; 0.25 µg/mL (≈ 0.553 µM) with Neisseria gonorrhoeae [4]; 0.25 µg/mL (≈ 0.553 µM) against Staphylococcus aureus [5]; 0.25 µg/mL (≈ 0.553 µM) with Staphylococcus aureus [7]. Besides, the MIC against Neisseria gonorrhoeae [8] is ≤ 0.03 µg/mL; in the data set on Staphylococcus aureus [9] it was 4 µg/mL (≈ 8.84 µM); with Neisseria gonorrhoeae [11], 0.12 µg/mL (≈ 0.265 µM); with Neisseria gonorrhoeae [14] it was 0.5 µg/mL (≈ 1.11 µM); in the data set with Staphylococcus aureus [16], 0.25 µg/mL (≈ 0.553 µM); against Neisseria gonorrhoeae [17], 0.25 µg/mL (≈ 0.553 µM). Moreover, the MIC in the data set on Staphylococcus aureus [18] amounted to 0.125 µg/mL (≈ 0.276 µM). Also, the IC50 on Topoisomerase IV worked out at 0.6 µM; in [6], 33.9 µM; in data set [12], 35 µM; in data set [13] it was 29.1 µM; against DNA gyrase, 0.23 µM. Further, the half-life in data set [10] turned out to be 0.0543 h. Also, the Ratio IC50 with Staphylococcus aureus [15] turned out to be 2.6.

What is called inhibition is how much of the control response was suppressed. Read a high inhibition as a strong effect. For `O=c1ccc2ncc(F)c3c2n1CC3C[C@H]1OC[C@H](NCc2cc3c(nn2)OCCS3)CO1` (some centres not stated), the MIC stood at 32 µg/mL (≈ 67.9 µM) in the data set with Neisseria gonorrhoeae [1]; 8 µg/mL (≈ 17 µM) in the data set on Neisseria gonorrhoeae [2]; 4 µg/mL (≈ 8.48 µM) with Neisseria gonorrhoeae [3]; 32 µg/mL (≈ 67.9 µM) against Neisseria gonorrhoeae [4]; 4 µg/mL (≈ 8.48 µM) in the data set with Staphylococcus aureus [5]; 2 µg/mL (≈ 4.24 µM) against Staphylococcus aureus [7]. Also, the MIC is 8 µg/mL (≈ 17 µM) in the data set with Neisseria gonorrhoeae [8]; > 8 µg/mL in the data set on Staphylococcus aureus [9]; 32 µg/mL (≈ 67.9 µM) in the data set on Neisseria gonorrhoeae [11]; > 32 µg/mL in the data set on Neisseria gonorrhoeae [14]; 4 µg/mL (≈ 8.48 µM) against Staphylococcus aureus [16]; 32 µg/mL (≈ 67.9 µM) in the data set with Neisseria gonorrhoeae [17]. In the data set with Staphylococcus aureus [18], this compound gave an MIC of 2 µg/mL (≈ 4.24 µM). Further, the IC50 is 10 µM against Topoisomerase IV; 197 µM in data set [6]; > 200 µM in data set [12]; 98 µM in [13]; 1.8 µM against DNA gyrase. In addition, the half-life in data set [10] worked out at 1.88 h. The inhibition at 200 µM at hERG (KCNH2) worked out at 23%. The Ratio IC50 in the data set on Staphylococcus aureus [15] stood at 5.6.

Take `O=c1ccc2ccc(F)c3c2n1CC3C[C@H]1OC[C@H](NCc2cc3c(nn2)OCCS3)CO1` (some centres not stated): the MIC with Neisseria gonorrhoeae [1] is 32 µg/mL (≈ 68 µM); in the data set on Neisseria gonorrhoeae [2], 2 µg/mL (≈ 4.25 µM); with Neisseria gonorrhoeae [3] it was 4 µg/mL (≈ 8.5 µM); against Neisseria gonorrhoeae [4], 16 µg/mL (≈ 34 µM); with Staphylococcus aureus [5], 1 µg/mL (≈ 2.13 µM); with Staphylococcus aureus [7], 0.5 µg/mL (≈ 1.06 µM). Further, the MIC in the data set on Neisseria gonorrhoeae [8] was determined as 2 µg/mL (≈ 4.25 µM); against Staphylococcus aureus [9] it was 8 µg/mL (≈ 17 µM); in the data set with Neisseria gonorrhoeae [11], 16 µg/mL (≈ 34 µM); with Neisseria gonorrhoeae [14], 32 µg/mL (≈ 68 µM); against Staphylococcus aureus [16], 1 µg/mL (≈ 2.13 µM); against Neisseria gonorrhoeae [17] it was 16 µg/mL (≈ 34 µM). The compound further came in with an MIC against Staphylococcus aureus [18] of 0.5 µg/mL (≈ 1.06 µM). In addition, the IC50 turned out to be 7.4 µM against Topoisomerase IV; 103 µM in data set [6]; 200 µM in data set [12]; 38.7 µM in data set [13]; 1.7 µM against DNA gyrase. Besides, in [10], the half-life was determined as 0.365 h. Also, the Ratio IC50 in the data set on Staphylococcus aureus [15] was found to be 4.4.

Consider `O=c1ccc2ccc(F)c3c2n1CC3C[C@H]1OC[C@H](NCc2cc3c(nn2)OCCO3)CO1` (some centres not stated), for which the MIC is > 32 µg/mL in the data set on Neisseria gonorrhoeae [1]; 32 µg/mL (≈ 70.4 µM) in the data set with Neisseria gonorrhoeae [2]; 32 µg/mL (≈ 70.4 µM) against Neisseria gonorrhoeae [3]; 32 µg/mL (≈ 70.4 µM) in the data set with Neisseria gonorrhoeae [4]; 4 µg/mL (≈ 8.8 µM) in the data set on Staphylococcus aureus [5]; 1 µg/mL (≈ 2.2 µM) in the data set on Staphylococcus aureus [7]. Besides, the MIC in the data set with Neisseria gonorrhoeae [8] was 16 µg/mL (≈ 35.2 µM); against Staphylococcus aureus [9], > 8 µg/mL; in the data set with Neisseria gonorrhoeae [11], 32 µg/mL (≈ 70.4 µM); with Neisseria gonorrhoeae [14] it was > 32 µg/mL; in the data set with Staphylococcus aureus [16], 4 µg/mL (≈ 8.8 µM); in the data set with Neisseria gonorrhoeae [17], 32 µg/mL (≈ 70.4 µM). For the same compound, in the data set with Staphylococcus aureus [18], the MIC came out at 2 µg/mL (≈ 4.4 µM). The IC50 against Topoisomerase IV was 9.7 µM; in data set [6], 171 µM; in [12] it was > 200 µM; in data set [13] it was 156 µM; at DNA gyrase, 3.5 µM. Moreover, the half-life in [10] was 1.7 h. Also, at 200 µM the inhibition against hERG (KCNH2) was 21%. Also, the Ratio IC50 in the data set on Staphylococcus aureus [15] was 2.8.

For `O=C1COc2ccc(CN[C@H]3CO[C@H](CC4Cn5c(=O)ccc6ncc(F)c4c65)OC3)nc2N1` (some centres not stated), the minimal inhibitory concentration (MIC) against Neisseria gonorrhoeae [1] amounted to 1 µg/mL (≈ 2.14 µM); with Neisseria gonorrhoeae [2], 1 µg/mL (≈ 2.14 µM); with Neisseria gonorrhoeae [3], 0.5 µg/mL (≈ 1.07 µM); against Neisseria gonorrhoeae [4] it was 2 µg/mL (≈ 4.28 µM); in the data set with Staphylococcus aureus [5], 2 µg/mL (≈ 4.28 µM); against Staphylococcus aureus [7], 2 µg/mL (≈ 4.28 µM). In addition, the MIC in the data set with Neisseria gonorrhoeae [8] was found to be 0.12 µg/mL (≈ 0.257 µM); against Staphylococcus aureus [9], 8 µg/mL (≈ 17.1 µM); against Neisseria gonorrhoeae [11], 1 µg/mL (≈ 2.14 µM); against Neisseria gonorrhoeae [14] it was 2 µg/mL (≈ 4.28 µM); against Staphylococcus aureus [16], 1 µg/mL (≈ 2.14 µM); in the data set on Neisseria gonorrhoeae [17] it was 1 µg/mL (≈ 2.14 µM). It took 2 µg/mL (≈ 4.28 µM) to inhibit growth against Staphylococcus aureus [18] (MIC). Besides, the IC50 against Topoisomerase IV is 1.4 µM; in data set [6], > 200 µM; in [12], 97 µM; in data set [13], > 200 µM; against DNA gyrase, 4.2 µM. For the same compound, the half-life in data set [10] was 1.1 h. For the same compound, the Ratio IC50 with Staphylococcus aureus [15] was 0.33.
